Reference: ChEMBL document CHEMBL1124475, “The thieno[3,2-c]pyridine and furo[3,2-c]pyridine rings: new pharmacophores with potential antipsychotic activity” (J Med Chem, 1989)
Activity calls are given as the source filed them. No cut-off for these calls is given here.

What was measured:
[1] = target: D(2) dopamine receptor (Rattus norvegicus, UniProt P61169); test: Ability to bind at Dopamine receptor D2 of rat corpus striatum by displacing [3H]spiperone
Outline: (§1)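 Rat receptor radioligand displacement, five test-ligand concentrations used to calculate IC50, each assay in duplicate. Some compounds determined four times (in duplicate), with mean IC50 reported.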

[2] = tested on: Rattus norvegicus; test: Spontaneous discharge activity of individual dopaminergic neurons in the ventral tegmentum neurons (A10 DA cells) when administered subcutaneously at a dose of 5.0 mg/kg/day in anesthetized male Sprague-Dawley rats; No effect at a dose of 0.1-6.3 mg/kg; assay type: functional, organism-based; conditions: A10DA
[3] = tested on: Rattus norvegicus; test: Induction of catalepsy in rats when administered perorally and maximum dose examined was 4 times the ED50 value established in CAR; Inactive; assay type: functional, organism-based
[4] = tested on: Rattus norvegicus; test: Spontaneous discharge activity of individual dopaminergic neurons in the ventral tegmentum neurons (A10 DA cells) when administered intravenously at a dose of 0.1-6.3 mg/kg in anesthetized male Sprague-Dawley rats; No effect at a dose of 0.1-6.3 m g/kg; assay type: functional, organism-based; conditions: A10DA
[5] = tested on: Rattus norvegicus; test: Reversal of trifluoperazine-induced catalepsy in rats when administered perorally; assay type: functional; conditions: po
[6] = tested on: Rattus norvegicus; test: Spontaneous discharge activity of individual noradrenergic neurons in the locus coeruleus (LC) when administered intravenously in anesthetized male Sprague-Dawley rats; (excitatory); assay type: functional; conditions: iv
[7] = tested on: Rattus norvegicus; test: Spontaneous discharge activity of individual serotonergic neurons in the dorsal raphe (DR) nucleus when administered intravenously in anesthetized male Sprague-Dawley rats; (Inhibitory); assay type: functional; conditions: iv
[8] = tested on: Rattus norvegicus; test: Conditioned avoidance response (CAR) when administered perorally; assay type: functional; conditions: po
[9] = tested on: Rattus norvegicus; test: Blockade of apomorphine-induced stereotypy in rats when administered perorally; assay type: functional; conditions: po
[10] = tested on: Rattus norvegicus; test: Blockade of Sidman-avoidance activity in rats when administered perorally; assay type: functional; conditions: po
Outline: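 Rats trained in once-daily Sidman sessions until stable; non-learners after 3 days replaced. Twelve rats dosed 30 min before session. Each rat compared with mean of its previous three drug-free days by paired t test. Testing continued to minimally effective dose; maximum usually 100 mg/kg. MED is mean over 12 animals.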

[11] = target: Serotonin 2 (5-HT2) receptor (Rattus norvegicus, UniProt P30994+P08909+P14842); test: Ability to bind at serotonin 5-hydroxytryptamine 2 receptors of rat cortex by displacing [3H]spiperone
[12] = tested on: Rattus norvegicus; test: Spontaneous discharge activity of individual dopaminergic neurons in substantia nigra (A9DA cells) when administered subcutaneously at dose of 5.0 mg/kg/day in anesthetized male Sprague-Dawley rats; small increase in the number of DA cells per track; assay type: functional, organism-based
[13] = target: Serotonin 1 (5-HT1) receptor (Rattus norvegicus, UniProt P28564+P30940+P19327+P28565); test: Ability to bind at 5-hydroxytryptamine 1 receptor of rat hippocampus by displacing [3H]5-HT; assay type: tissue-based; outline: as §1
[14] = target: T1, Adrenergic receptor alpha-1 (Rattus norvegicus, UniProt P15823+P23944+P43140); test: Ability to bind at alpha-1 adrenergic receptor by displacing [3H]WB-4101; assay type: protein assay; outline: as §1
T1 sequence (P15823 whole entry): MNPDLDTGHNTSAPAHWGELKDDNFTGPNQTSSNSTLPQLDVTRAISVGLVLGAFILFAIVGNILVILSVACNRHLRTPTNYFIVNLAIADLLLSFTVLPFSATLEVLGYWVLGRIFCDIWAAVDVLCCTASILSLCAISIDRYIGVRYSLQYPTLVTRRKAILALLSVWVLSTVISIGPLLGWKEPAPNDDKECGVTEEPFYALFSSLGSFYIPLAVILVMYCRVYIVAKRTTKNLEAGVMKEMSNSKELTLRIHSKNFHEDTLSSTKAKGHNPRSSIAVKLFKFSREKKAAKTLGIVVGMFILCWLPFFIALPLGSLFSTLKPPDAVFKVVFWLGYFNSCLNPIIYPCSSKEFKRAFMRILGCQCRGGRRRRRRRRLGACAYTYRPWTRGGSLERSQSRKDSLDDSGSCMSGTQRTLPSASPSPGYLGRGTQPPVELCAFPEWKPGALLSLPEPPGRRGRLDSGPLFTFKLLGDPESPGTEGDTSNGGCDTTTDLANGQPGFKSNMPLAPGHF
T1 sequence (P23944 whole entry): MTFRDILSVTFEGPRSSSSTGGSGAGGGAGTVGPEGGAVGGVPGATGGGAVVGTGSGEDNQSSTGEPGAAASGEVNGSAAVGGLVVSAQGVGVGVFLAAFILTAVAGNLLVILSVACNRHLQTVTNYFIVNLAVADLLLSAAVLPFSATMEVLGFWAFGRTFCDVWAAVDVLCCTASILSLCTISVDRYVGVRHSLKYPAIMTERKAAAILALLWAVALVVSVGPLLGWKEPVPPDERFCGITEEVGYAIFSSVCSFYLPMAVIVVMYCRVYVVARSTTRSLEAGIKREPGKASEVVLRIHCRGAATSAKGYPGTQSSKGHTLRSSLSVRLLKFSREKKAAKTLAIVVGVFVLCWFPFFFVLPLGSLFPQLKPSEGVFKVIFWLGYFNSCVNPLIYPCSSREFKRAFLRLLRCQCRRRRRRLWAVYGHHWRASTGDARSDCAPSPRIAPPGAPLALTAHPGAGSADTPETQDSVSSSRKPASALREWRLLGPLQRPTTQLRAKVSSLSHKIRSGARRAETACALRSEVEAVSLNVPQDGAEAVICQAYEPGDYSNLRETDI
T1 sequence (P43140 whole entry): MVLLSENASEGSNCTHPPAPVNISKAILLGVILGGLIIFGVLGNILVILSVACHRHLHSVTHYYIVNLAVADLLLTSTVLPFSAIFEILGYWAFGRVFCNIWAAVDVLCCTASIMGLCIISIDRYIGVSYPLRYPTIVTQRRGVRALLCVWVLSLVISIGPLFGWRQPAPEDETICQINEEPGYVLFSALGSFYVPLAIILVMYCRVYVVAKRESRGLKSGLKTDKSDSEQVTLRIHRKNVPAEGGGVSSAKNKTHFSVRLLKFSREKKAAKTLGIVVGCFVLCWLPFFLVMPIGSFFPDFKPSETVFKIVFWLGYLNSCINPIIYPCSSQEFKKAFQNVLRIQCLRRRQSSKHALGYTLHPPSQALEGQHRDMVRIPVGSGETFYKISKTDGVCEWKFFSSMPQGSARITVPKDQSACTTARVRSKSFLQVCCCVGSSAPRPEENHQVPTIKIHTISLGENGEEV

[15] = tested on: Rattus norvegicus; test: Spontaneous discharge activity of individual dopaminergic neurons in the substantia nigra (A9 DA cells) when administered intravenously at a dose of 0.1-6.3 mg/kg in anesthetized male Sprague-Dawley rats; No effect at a dose of 0.1-6.3 mg/kg; assay type: functional, organism-based; conditions: A9DA

D(2) dopamine receptor, sequence (P61169 whole entry): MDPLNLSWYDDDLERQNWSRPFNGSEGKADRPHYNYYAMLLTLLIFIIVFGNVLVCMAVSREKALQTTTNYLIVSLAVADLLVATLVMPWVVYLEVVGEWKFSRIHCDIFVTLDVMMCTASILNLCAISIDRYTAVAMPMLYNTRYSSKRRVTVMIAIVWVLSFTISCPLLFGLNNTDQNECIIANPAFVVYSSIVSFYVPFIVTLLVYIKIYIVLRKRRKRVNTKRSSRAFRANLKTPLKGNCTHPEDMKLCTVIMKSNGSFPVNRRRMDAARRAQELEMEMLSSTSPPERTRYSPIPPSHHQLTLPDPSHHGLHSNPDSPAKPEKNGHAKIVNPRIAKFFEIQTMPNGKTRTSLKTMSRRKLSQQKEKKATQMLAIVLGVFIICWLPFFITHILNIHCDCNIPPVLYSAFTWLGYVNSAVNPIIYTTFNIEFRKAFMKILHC

In the case of `O=C1COCC(=O)N1CCCCN1CCN(c2nccc3occc23)CC1`, the IC50 [1] is reported as > 1000 nM, the ED25 [2] is reported as “inactive” and the ED50 [3] is reported as “inactive”. For the same compound, the ED25 [4] was “inactive”, the ED50 [5] was 2.2 mg/kg and the ED25 [6] was 0.017 mg/kg. It also gave an ED50 [7] of 0.01 mg/kg, an ED50 [8] of 11.2 mg/kg and an ED50 [9] of 34 mg/kg. The MED [10] was 25 mg/kg, the IC50 [11] was 55.2 nM and the ED25 [12] was “inactive”. The IC50 [13] was 33.5 nM, the IC50 [14] was 40.9 nM and the ED25 [15] was “inactive”.
